Measurements reported in ChEMBL document CHEMBL1124932, “Synthesis and antiviral activity of 9-alkoxypurines. 1. 9-(3-Hydroxypropoxy)- and 9-[3-hydroxymethyl)propoxy]purines” (J Med Chem, 1990).

Legend:
[1] = test system: Mus musculus; experiment: Concentration of BRL 44385 in blood was determined in female BALB/c mice at 60 min a after of dosing of […]; assay type: ADME, organism-based; settings: in vivo, 1 h
Summary of the method: (§1)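 Female Balb/c mice (20 g), fasted 18 h, given a single 0.2 mmol/kg oral gavage dose in 0.1 mL 1% (carboxymethyl)cellulose. Blood drawn by cardiac puncture with heparinised syringes at 15, 60 and 180 min. Equal volumes from three mice pooled per time point. Samples deproteinised with 16% trichloroacetic acid, neutralised with NaHCO3, mixed with 0.4 M NH4OAc (pH 6.0), and analysed by HPLC.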

[2] = test system: Mus musculus; experiment: Concentration of BRL 44385 in blood was determined in female BALB/c mice at 15 min a after of dosing of […]; assay type: ADME, organism-based; settings: in vivo, 0.25 h; summary of the method: as §1
[3] = test system: Vero; experiment: Antiviral activity in plaque reduction assay was determined against herpes simplex virus type 1 (HSV-1) in Vero cells.; assay type: functional, cell-based; settings: Chlorocebus sabaeus
Summary of the method: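 Vero monolayers infected with about 50 PFU HSV-1. Compound at various concentrations, present throughout incubation. Stocks 10 mg/mL in Me2SO, diluted in culture medium. Plaques counted when clearly visible, usually 3 days.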

[4] = test system: MRC5; experiment: Antiviral activity in plaque reduction assay was determined against herpes simplex virus type 2 (HSV-2) in MRC-5 cells.; assay type: functional, cell-based; settings: Homo sapiens
Summary of the method: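 HSV-2 at about 50 PFU infected onto MRC-5 monolayers. Compound at various concentrations, present throughout incubation. Stocks 10 mg/mL in Me2SO, diluted in culture medium. Plaques counted when clearly visible, usually 1 day.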

[5] = test system: MRC5; experiment: Antiviral activity in plaque reduction assay was determined against varicella zoster virus (VZV) in MRC-5 cells.; assay type: functional, cell-based; settings: Homo sapiens
[6] = test system: Mus musculus; experiment: Concentration of BRL 44385 in blood was determined in female BALB/c mice at 60 min after dosing of […]; assay type: ADME, organism-based; settings: in vivo, 1 h; summary of the method: as §1

| SMILES | concentration [1] | concentration [2] | concentration [6] | IC50 [3] | IC50 [4] | IC50 [5] |
| --- | --- | --- | --- | --- | --- | --- |
| Nc1ncc2ncn(OCCCOC(=O)c3ccccc3)c2n1 | 4 µM | 46 µM |  |  |  |  |
| Nc1nc(O)c2ncn(OCC3COP(=O)(O)OC3)c2n1 (stereo not drawn) |  |  |  | 180 µM | 180 µM | 186 µM |
| CC(=O)OCCCOn1cnc2c(O)nc(N)nc21 | 5 µM | 3 µM |  | 16 µM | 4.1 µM | 45 µM |
| Nc1nc(O)c2ncn(OCCCO)c2n1 | 5 µM | 8 µM |  | 2.1 µM | 0.71 µM | 4.4 µM |
| Nc1nc(O)c2ncn(OCC(CO)CO)c2n1 | 2 µM | 2 µM |  | 5.9 µM | 5.9 µM | 11 µM |
| CCOc1nc(N)nc2c1ncn2OCCCO | < 2 µM | 6 µM |  |  |  |  |
| COc1nc(N)nc2c1ncn2OCC(CO)CO | 8 µM | 7 µM |  |  |  |  |
| Nc1nc(Cl)c2ncn(OCC(CO)CO)c2n1 | 5 µM | 11 µM |  |  |  |  |
| CC(=O)OCCCOn1cnc2cnc(N)nc21 | 3 µM | 45 µM |  |  |  |  |
| Nc1ncc2ncn(OCC(CO)CO)c2n1 | 16 µM | 31 µM |  |  |  |  |
| CC(C)Oc1nc(N)nc2c1ncn2OCC(CO)CO | 26 µM | 29 µM |  |  |  |  |
| Nc1nc2c(ncn2COCCO)c(=O)[nH]1 [ACYCLOVIR] |  |  |  | 6.7 µM | 2.5 µM |  |

More lines, main results first:

| concentration [1] | concentration [2] | concentration [6] | SMILES | IC50 [3] | IC50 [4] | IC50 [5] |
| --- | --- | --- | --- | --- | --- | --- |
| < 2 µM | < 2 µM |  | Nc1nc(O)c2ncn(OCCCOC(=O)c3ccccc3)c2n1 | 8.5 µM | 6.4 µM | > 300 µM |
| 10 µM | 53 µM |  | CC(=O)OCC(COC(C)=O)COn1cnc2cnc(N)nc21 |  |  |  |
| 15 µM | 37 µM |  | CCOc1nc(N)nc2c1ncn2OCC(CO)CO |  |  |  |
|  | 14 µM | 9 µM | Nc1ncc2ncn(OCC(COC(=O)c3ccccc3)COC(=O)c3ccccc3)c2n1 |  |  |  |
| 4 µM | 66 µM |  | CCCCCC(=O)OCCCOn1cnc2cnc(N)nc21 |  |  |  |
| < 2 µM | < 2 µM |  | Nc1nc(N)c2ncn(OCC(CO)CO)c2n1 |  |  |  |
| 3 µM | 43 µM |  | Nc1ncc2ncn(OCCCO)c2n1 |  |  |  |
| 12 µM | 49 µM |  | CCC(=O)OCC(COC(=O)CC)COn1cnc2cnc(N)nc21 |  |  |  |
| 3 µM | 8 µM |  | CCCCCC(=O)OCCCOn1cnc2c(O)nc(N)nc21 | 2.1 µM | 0.22 µM | 7.4 µM |
